Data as given in ChEMBL document CHEMBL4831494, “Synthesis and evaluation of FAK inhibitors with a 5-fluoro-7H-pyrrolo[2,3-d]pyrimidine scaffold as anti-hepatocellular carcinoma agents” (Eur J Med Chem, 2021).

Key:
Focal adhesion kinase 1 = Focal adhesion kinase 1 (Homo sapiens, UniProt Q05397); assay: Inhibition of FAK (unknown origin) using Poly(Glu,Tyr) and ATP as substrate measured after 40 mins by Kinase-Glo Plus luminescence assay
cells = conditions: Homo sapiens, YY-8103, 48 h
SMMC-7721 [1] = assay: cells; conditions: Homo sapiens, SMMC-7721, 48 h
[2] = Toxicity in BALB/c nude mouse assessed as animal's mortality at 30 mg/kg, ip measured on day 11; assay type: organism-based; conditions: in vivo, 264 h, time 11 day
Summary of the method: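 Six-week-old male BALB/c nude mice bearing subcutaneous SMMC7721 xenografts (1.0 × 10⁷ cells); dosing started at mean tumor 25-35 mm³, n = 8 per group. Ip every 3 days in DMSO/propylene glycol/PBS (2:5:3); vehicle 1.0 mL/kg as negative control. Body weight weighed and deaths recorded every 3 days before each dose, through day 19.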

SMMC-7721 [3] = assay: Antitumor activity against human […] cells xenografted in BALB/c nude mouse assessed as tumor size at 30 mg/kg, ip administered for 19 days (reference value: 600.8 mm3); assay type: functional; conditions: time 19 day
Summary of the method: (§1)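 Male BALB/c nude mice, six weeks old, inoculated s.c. with 1.0 × 10⁷ SMMC7721 cells. Dosing began at mean tumour 25e35 mm³; five randomized groups, n = 8. Solvent DMSO/propylene glycol/PBS 2:5:3 (vehicle 1.0 mL/kg), all given i.p. every 3 days. Tumour size (calipers) and body weight taken before each dose. V = length × width²/2. TGI = [1 − (T−T₀)/(C−C₀)] × 100.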

SMMC-7721 [4] = assay: Antitumor activity against human […] cells xenografted in BALB/c nude mouse assessed as tumor growth inhibition at 30 mg/kg, ip administered for 19 days; assay type: functional; conditions: SMMC-7721, ip, 456 h, time 19 day, read-out: TGI; summary of the method: as §1
[5] = Toxicity in BALB/c nude mouse assessed as effect on body weight at 30 mg/kg, ip administered for 19 days; assay type: organism-based; conditions: in vivo, 456 h, time 19 day; summary of the method: as §1

Chain of Focal adhesion kinase 1 (Q05397 whole entry): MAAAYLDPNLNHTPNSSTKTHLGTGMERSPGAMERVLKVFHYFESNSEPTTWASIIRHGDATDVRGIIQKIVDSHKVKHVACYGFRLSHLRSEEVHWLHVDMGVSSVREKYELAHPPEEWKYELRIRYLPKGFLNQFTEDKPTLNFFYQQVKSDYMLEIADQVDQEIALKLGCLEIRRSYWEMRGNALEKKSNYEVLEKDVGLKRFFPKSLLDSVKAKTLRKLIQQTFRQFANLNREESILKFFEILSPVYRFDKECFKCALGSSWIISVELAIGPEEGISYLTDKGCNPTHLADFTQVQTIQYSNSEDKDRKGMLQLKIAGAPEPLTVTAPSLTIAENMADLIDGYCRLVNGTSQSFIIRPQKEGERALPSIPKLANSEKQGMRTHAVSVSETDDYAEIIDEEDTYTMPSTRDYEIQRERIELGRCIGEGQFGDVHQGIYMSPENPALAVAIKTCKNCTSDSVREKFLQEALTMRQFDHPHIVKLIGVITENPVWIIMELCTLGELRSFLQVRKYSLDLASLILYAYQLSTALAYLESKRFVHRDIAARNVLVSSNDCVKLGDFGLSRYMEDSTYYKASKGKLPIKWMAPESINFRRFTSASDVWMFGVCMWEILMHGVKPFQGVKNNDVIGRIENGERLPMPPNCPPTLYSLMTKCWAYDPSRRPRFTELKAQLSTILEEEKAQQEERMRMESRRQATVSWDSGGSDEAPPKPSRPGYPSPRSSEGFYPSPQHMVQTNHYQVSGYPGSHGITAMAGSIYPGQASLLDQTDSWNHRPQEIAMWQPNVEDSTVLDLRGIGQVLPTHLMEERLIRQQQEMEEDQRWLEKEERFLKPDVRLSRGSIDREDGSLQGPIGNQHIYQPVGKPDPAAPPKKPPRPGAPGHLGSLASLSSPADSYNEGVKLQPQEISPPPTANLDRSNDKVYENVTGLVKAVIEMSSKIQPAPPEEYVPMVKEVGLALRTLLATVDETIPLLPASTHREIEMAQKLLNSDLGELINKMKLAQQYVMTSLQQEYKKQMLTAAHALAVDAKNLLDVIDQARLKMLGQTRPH

| Compound | IC50 (Focal adhesion kinase 1) [µM] | IC50 (cells) [µM] | IC50 (SMMC-7721 [1]) [µM] | Activity [2] | Activity (SMMC-7721 [3]) [mm3] | inhibition in vivo at 30 mg/kg (SMMC-7721 [4]) [%] | Activity [5] |
| --- | --- | --- | --- | --- | --- | --- | --- |
| CNC(=O)c1ccccc1Nc1nc(Nc2cccc(CNC(C)=O)c2)nc2[nH]cc(F)c12 | 0.014 | 1.06 | 18.7 | – | – | – | – |
| CNC(=O)c1cc(Oc2ccc(NC(=O)Nc3ccc(Cl)c(C(F)(F)F)c3)cc2)ccn1 [SORAFENIB] | – | – | – | Non-Toxic | 343.4 | 45.1 | Non-Toxic |
| Cc1cc2c(NCc3cccnc3N(C)S(C)(=O)=O)nc(Nc3ccc4c(c3)CC(=O)N4)nc2[nH]1 | 12 | > 100 | > 100 | – | – | – | – |
| CC(=O)NCc1cccc(Nc2nc(NCc3cccnc3N(C)S(C)(=O)=O)c3c(F)c[nH]c3n2)c1 | 0.023 | 20.5 | 21.7 | – | – | – | – |
| COc1cc(Nc2nc(NCc3cccnc3N(C)S(C)(=O)=O)c3c(F)c[nH]c3n2)cc(OC)c1OC | 0.017 | > 100 | > 100 | – | – | – | – |
| COc1ccc(Nc2nc(NCc3cccnc3N(C)S(C)(=O)=O)c3c(F)c[nH]c3n2)cc1OC | 0.015 | 18.2 | 54.8 | – | – | – | – |
| COc1cccc(Nc2nc(NCc3cccnc3N(C)S(C)(=O)=O)c3c(F)c[nH]c3n2)c1C | 0.076 | > 100 | > 100 | – | – | – | – |
| Cc1c[nH]c2nc(Nc3ccc4c(c3)CC(=O)N4)nc(NCc3cccnc3N(C)S(C)(=O)=O)c12 | 0.064 | 12.4 | 18.7 | – | – | – | – |

Further lines, with some results ahead:

| IC50 (Focal adhesion kinase 1) [µM] | IC50 (cells) [µM] | IC50 (SMMC-7721 [1]) [µM] | Compound | Activity [2] | Activity (SMMC-7721 [3]) [mm3] | inhibition in vivo at 30 mg/kg (SMMC-7721 [4]) [%] | Activity [5] |
| --- | --- | --- | --- | --- | --- | --- | --- |
| 0.023 | 15.4 | 15.3 | COc1cc(N2CCOCC2)ccc1Nc1nc(NCc2cccnc2N(C)S(C)(=O)=O)c2c(F)c[nH]c2n1 | – | – | – | – |
| 0.032 | > 100 | > 100 | CN(c1ncccc1CNc1nc(Nc2ccccc2)nc2[nH]cc(F)c12)S(C)(=O)=O | – | – | – | – |
| 0.013 | 2.39 | 13.9 | CN1CCN(c2ccc(Nc3nc(NCc4cccnc4N(C)S(C)(=O)=O)c4c(F)c[nH]c4n3)cc2)CC1 | – | – | – | – |
| 0.026 | > 100 | > 100 | CN(c1ncccc1CNc1nc(Nc2ccc(N3CCOCC3)cc2)nc2[nH]cc(F)c12)S(C)(=O)=O | – | – | – | – |
| 0.035 | > 100 | > 100 | CN(c1ncccc1CNc1nc(Nc2cccc(C#N)c2)nc2[nH]cc(F)c12)S(C)(=O)=O | – | – | – | – |
